# Laboratory results as given in ChEMBL document CHEMBL5696442, “Discovery of type II inhibitors of TGFβ-activated kinase 1 (TAK1) and mitogen-activated protein kinase kinase kinase kinase 2 (MAP4K2)” (J Med Chem, 2015).
# Key:
# Format in all cases: cell-based
# [1] = biological target: eIF-2-alpha kinase GCN2 (Homo sapiens) (UniProt Q9P2K8); assay: Inhibition of GCN2 domain2 Lys1 labeling site in human A-375 cells at 0.5 uM by KiNativ Profiling analysis relative to control
# [2] = biological target: Ribosomal protein S6 kinase alpha-3 (Homo sapiens) (UniProt P51812); assay: Inhibition of RSK2 domain2 Lys2 labeling site in human A-375 cells at 5 uM by KiNativ Profiling analysis relative to control
# Chain of Ribosomal protein S6 kinase alpha-3 (Homo sapiens) (P51812 whole entry, the tested form may be a part): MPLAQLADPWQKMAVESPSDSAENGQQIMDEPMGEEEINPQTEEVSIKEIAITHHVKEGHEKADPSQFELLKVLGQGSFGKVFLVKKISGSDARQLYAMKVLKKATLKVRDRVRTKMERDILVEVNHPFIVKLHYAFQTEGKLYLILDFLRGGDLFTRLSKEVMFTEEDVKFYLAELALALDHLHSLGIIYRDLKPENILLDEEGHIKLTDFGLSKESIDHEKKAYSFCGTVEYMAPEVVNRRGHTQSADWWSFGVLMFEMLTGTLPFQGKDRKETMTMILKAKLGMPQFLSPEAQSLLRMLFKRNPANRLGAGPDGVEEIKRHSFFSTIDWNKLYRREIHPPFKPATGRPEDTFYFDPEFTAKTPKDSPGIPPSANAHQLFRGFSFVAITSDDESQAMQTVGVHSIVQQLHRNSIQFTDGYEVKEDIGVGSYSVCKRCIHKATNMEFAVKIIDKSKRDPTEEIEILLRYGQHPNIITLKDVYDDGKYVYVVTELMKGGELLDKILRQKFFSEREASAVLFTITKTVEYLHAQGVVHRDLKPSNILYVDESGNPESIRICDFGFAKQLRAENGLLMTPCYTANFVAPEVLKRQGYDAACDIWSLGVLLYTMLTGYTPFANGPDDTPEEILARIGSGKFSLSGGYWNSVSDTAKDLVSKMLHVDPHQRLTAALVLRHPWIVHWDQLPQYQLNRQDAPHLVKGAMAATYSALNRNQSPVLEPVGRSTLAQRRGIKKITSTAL
# Method in brief: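 Live A375 melanoma cells treated with compound at 5 or 0.5 μM, then lysed. Lysate kinases were labeled with a lysine-reactive ATP or ADP-biotin probe. Inhibition was read as protection of labeling sites from the probe.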
# [3] = biological target: T1, Serine/threonine-protein kinase ULK3 (Homo sapiens) (UniProt Q6PHR2); assay: Inhibition of ULK3 Lys2 labeling site in human A-375 cells at 5 uM by KiNativ Profiling analysis relative to control
# T1 sequence (whole entry): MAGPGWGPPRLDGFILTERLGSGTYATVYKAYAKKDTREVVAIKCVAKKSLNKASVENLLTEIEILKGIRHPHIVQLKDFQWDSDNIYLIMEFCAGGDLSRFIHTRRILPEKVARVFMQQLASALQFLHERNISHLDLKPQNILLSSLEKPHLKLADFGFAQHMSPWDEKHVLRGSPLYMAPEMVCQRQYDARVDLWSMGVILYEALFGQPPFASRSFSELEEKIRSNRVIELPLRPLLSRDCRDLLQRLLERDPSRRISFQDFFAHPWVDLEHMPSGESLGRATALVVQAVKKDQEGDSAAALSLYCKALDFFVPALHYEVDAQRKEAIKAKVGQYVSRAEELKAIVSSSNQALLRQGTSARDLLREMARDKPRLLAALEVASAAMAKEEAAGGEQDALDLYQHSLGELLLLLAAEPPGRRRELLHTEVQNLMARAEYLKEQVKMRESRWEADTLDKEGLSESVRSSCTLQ
# [4] = biological target: T2, Phosphatidylinositol 5-phosphate 4-kinase type-2 gamma (Homo sapiens) (UniProt Q8TBX8); assay: Inhibition of PIP4K2C ATP labeling site harbouring VKELPTLK in human A-375 cells at 0.5 uM by KiNativ Profiling analysis relative to control
# T2 sequence (whole entry): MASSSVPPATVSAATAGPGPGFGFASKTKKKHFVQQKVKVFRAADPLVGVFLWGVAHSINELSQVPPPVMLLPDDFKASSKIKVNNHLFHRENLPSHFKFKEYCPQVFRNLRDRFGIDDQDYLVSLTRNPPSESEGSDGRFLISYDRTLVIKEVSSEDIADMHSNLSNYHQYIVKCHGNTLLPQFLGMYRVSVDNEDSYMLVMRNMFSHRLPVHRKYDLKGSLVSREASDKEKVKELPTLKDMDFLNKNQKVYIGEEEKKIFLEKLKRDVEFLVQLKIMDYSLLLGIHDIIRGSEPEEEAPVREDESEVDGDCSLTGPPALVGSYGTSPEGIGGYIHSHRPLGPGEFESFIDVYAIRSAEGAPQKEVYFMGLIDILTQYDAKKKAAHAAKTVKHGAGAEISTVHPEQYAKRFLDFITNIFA
# Method in brief: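 Live A375 melanoma cells were treated with compound at 5 or 0.5 μM, then lysed. Lysates were labeled with a lysine-reactive ATP or ADP-biotin probe. Read-out was the compound's protection of kinase labeling sites from probe labeling (KiNativ).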
# [5] = biological target: Serine/threonine-protein kinase WNK4 (Homo sapiens) (UniProt Q96J92); assay: Inhibition of Wnk4 ACT labeling site in human A-375 cells at 0.05 uM by KiNativ Profiling analysis relative to control
# [6] = biological target: Dual specificity mitogen-activated protein kinase kinase 1 (Homo sapiens) (UniProt Q02750); assay: Inhibition of MAP2K1 Lys2 labeling site harbouring IMHRDVKPSNILVNSR in human A-375 cells at 0.5 uM by KiNativ Profiling analysis relative to control
# Chain of Dual specificity mitogen-activated protein kinase kinase 1 (Homo sapiens) (Q02750 whole entry): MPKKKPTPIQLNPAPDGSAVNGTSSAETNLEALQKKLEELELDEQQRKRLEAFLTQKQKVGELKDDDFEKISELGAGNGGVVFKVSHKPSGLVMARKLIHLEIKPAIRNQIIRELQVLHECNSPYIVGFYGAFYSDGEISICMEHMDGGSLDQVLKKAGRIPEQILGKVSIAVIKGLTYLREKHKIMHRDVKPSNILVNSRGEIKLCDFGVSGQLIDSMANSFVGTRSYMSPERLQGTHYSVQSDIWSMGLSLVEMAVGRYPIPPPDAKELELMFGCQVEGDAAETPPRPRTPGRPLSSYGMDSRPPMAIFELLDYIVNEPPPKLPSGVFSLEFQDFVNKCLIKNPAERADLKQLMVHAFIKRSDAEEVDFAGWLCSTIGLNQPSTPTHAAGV
# [7] = biological target: Serine/threonine-protein kinase MRCK beta (Homo sapiens) (UniProt Q9Y5S2); assay: Inhibition of MRCKb in human A-375 cells at 0.5 uM by KiNativ Profiling analysis relative to control
# Chain of Serine/threonine-protein kinase MRCK beta (Homo sapiens) (Q9Y5S2 whole entry): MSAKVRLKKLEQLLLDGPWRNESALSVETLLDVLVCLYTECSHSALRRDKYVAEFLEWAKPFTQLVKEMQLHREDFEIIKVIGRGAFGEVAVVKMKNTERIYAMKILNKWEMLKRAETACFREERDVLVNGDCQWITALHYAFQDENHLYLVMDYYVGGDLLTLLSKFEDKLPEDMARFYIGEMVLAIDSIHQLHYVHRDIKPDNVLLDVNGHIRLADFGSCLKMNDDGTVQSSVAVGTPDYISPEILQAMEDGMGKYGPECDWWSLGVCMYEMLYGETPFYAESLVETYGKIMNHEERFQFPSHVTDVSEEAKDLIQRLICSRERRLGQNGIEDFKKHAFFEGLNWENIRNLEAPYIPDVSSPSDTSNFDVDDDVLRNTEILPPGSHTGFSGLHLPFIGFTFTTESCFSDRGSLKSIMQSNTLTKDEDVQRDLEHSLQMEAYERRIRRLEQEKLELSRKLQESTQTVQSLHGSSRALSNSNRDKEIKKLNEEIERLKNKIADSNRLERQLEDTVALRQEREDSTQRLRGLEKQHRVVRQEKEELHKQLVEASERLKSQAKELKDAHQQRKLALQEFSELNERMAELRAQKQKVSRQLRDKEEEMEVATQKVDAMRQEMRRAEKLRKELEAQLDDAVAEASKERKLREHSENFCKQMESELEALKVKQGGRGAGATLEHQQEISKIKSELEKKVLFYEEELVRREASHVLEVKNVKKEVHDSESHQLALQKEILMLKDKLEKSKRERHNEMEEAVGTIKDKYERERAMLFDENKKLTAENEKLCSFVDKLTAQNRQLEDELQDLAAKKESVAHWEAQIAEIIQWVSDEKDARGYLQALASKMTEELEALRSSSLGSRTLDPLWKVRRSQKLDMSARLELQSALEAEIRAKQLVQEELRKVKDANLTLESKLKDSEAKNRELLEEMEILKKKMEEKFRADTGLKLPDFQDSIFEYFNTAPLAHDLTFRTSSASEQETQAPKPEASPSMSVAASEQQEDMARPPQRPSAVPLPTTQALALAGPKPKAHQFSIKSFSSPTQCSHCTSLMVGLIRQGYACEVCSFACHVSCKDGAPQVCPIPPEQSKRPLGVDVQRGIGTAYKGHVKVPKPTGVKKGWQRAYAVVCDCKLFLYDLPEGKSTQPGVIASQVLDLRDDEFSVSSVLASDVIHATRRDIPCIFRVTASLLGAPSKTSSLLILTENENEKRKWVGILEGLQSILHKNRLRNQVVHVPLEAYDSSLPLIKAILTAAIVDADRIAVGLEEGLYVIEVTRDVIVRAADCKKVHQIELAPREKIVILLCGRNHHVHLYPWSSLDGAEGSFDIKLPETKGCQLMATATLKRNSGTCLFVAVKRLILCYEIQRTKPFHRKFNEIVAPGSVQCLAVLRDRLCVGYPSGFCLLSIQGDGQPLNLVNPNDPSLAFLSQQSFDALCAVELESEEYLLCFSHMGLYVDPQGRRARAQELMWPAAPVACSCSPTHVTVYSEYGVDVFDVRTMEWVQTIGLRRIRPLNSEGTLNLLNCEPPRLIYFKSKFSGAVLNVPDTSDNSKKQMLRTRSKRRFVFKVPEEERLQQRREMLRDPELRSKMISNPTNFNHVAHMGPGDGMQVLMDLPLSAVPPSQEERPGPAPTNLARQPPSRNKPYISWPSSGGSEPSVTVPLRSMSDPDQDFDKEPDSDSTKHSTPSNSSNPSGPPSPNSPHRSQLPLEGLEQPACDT
# [8] = biological target: T3, Serine/threonine-protein kinase TAO2 (Homo sapiens) (UniProt Q9UL54); assay: Inhibition of TAO2 Lys2 labeling site in human A-375 cells at 5 uM by KiNativ Profiling analysis relative to control
# T3 sequence (whole entry): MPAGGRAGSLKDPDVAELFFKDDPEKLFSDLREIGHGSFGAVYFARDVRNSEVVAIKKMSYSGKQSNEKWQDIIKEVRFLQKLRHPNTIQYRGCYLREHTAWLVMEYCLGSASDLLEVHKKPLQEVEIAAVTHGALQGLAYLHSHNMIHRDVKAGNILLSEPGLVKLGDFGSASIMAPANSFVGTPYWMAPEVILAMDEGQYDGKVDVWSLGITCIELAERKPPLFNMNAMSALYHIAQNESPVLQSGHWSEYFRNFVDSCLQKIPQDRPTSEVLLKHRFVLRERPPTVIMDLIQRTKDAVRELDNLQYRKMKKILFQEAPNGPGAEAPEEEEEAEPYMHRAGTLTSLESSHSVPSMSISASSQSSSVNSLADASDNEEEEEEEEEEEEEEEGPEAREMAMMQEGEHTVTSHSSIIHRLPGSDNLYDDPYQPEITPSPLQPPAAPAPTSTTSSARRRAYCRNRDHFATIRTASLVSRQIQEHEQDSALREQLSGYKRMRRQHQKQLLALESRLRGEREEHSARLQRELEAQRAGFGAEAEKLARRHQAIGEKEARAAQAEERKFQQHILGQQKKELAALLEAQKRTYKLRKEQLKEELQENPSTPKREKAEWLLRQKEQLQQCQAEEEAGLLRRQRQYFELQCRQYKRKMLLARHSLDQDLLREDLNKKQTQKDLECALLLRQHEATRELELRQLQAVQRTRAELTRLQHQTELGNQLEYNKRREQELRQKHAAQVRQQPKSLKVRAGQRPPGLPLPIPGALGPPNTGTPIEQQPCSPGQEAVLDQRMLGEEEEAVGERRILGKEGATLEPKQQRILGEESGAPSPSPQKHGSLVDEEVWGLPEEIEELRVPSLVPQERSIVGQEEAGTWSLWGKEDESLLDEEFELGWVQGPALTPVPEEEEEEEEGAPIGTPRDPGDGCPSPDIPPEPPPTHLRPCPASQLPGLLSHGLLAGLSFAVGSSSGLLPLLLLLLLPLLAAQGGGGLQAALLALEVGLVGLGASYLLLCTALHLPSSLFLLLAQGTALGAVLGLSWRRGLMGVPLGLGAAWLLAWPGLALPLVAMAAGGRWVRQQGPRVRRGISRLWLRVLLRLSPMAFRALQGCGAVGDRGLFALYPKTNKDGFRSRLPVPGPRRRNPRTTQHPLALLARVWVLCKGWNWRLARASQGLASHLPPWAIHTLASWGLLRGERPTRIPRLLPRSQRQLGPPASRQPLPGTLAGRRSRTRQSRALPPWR
# [9] = biological target: Serine/threonine-protein kinase WNK2 (Homo sapiens) (UniProt Q9Y3S1); assay: Inhibition of Wnk2 ACT labeling site in human A-375 cells at 5 uM by KiNativ Profiling analysis relative to control
# Chain of eIF-2-alpha kinase GCN2 (Homo sapiens) (Q9P2K8 whole entry, the tested form may be a part): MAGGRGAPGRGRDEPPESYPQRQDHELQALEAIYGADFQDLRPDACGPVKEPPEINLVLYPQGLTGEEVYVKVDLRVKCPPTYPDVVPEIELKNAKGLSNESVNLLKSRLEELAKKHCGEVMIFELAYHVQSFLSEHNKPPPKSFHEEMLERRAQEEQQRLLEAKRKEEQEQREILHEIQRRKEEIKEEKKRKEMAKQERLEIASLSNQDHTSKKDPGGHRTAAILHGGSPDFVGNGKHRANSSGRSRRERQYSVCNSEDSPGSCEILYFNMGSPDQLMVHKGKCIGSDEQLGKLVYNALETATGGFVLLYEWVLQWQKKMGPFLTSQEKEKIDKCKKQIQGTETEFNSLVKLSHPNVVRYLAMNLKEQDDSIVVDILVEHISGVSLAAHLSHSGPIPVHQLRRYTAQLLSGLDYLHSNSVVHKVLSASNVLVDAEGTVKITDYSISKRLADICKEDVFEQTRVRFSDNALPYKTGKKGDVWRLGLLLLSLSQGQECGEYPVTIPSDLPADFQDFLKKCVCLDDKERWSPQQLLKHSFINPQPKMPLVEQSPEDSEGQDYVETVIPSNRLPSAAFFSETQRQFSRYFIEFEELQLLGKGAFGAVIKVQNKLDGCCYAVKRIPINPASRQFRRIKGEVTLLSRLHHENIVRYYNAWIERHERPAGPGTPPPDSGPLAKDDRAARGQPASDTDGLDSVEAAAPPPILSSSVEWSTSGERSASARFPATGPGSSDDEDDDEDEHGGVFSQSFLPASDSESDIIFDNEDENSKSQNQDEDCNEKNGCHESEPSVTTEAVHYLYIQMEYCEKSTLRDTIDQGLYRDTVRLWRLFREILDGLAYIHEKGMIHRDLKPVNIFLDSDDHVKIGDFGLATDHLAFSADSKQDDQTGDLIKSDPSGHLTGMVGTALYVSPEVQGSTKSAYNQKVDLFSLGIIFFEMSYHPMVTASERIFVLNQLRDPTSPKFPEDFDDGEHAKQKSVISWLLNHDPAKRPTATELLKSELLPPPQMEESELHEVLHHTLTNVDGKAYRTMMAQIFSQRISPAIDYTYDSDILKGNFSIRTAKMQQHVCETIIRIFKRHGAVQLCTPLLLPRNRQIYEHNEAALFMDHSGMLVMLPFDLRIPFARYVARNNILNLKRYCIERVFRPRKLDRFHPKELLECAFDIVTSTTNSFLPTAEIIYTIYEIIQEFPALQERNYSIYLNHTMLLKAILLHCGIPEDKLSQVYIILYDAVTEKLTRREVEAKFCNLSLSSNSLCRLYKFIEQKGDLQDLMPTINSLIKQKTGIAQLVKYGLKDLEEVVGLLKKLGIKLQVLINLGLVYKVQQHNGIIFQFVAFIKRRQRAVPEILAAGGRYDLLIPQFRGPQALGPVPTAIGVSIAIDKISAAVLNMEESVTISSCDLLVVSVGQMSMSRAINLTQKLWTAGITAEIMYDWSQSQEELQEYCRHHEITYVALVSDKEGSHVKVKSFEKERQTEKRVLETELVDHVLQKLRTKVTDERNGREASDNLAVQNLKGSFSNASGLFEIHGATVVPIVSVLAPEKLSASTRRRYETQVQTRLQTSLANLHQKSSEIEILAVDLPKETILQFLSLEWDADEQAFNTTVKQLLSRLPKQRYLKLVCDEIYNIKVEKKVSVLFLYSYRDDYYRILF
SMILES,inhibition [1] [%],inhibition [2] [%],inhibition [3] [%],inhibition [4] [%],inhibition [5] [%],inhibition [6] [%],inhibition [7] [%],inhibition [8] [%],inhibition [9] [%]
CCN1CCN(Cc2ccc(NC(=O)c3ccc(C)c(Oc4ccnc5[nH]ccc45)c3)cc2C(F)(F)F)CC1,-10,14.4,44.8,-1.8,10.3,28.4,-3,82.5,14.4
CCN1CCN(Cc2ccc(NC(=O)c3ccc(C)c(/C=C/c4cnc5[nH]ccc5c4OC)c3)cc2C(F)(F)F)CC1,40.4,23.7,52.5,9.2,10.1,19.2,7.3,82.2,-4.5
